Measured values: ChEMBL document CHEMBL4196017, “Design, synthesis and identification of silicon-containing HCV NS5A inhibitors with pan-genotype activity” (Eur J Med Chem, 2018)

What was measured:
[1] = Half life in mouse at 10 mg/kg, ig administered as single dose by UPLC-MS/MS analysis; assay type: ADME, organism-based; details: in vivo, po
Outline: (§1)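 Adult male mice (12 h light-dark, 22 °C, 55% humidity) fasted 12 h with free water, then given a single 10 mg/kg intragastric dose; plasma concentrations by UPLC-MS/MS; PK parameters calculated by software.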

[2] = Metabolic stability in mouse liver microsomes assessed as parent compound remaining at 0.2 uM preincubated for 5 mins followed by NADPH addition measured up to 60 mins by UPLC-MS/MS analysis; assay type: ADME, microsome; details: read-out: Stability
Outline: (§2)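 Pooled mouse, rat or human liver microsomes 0.2 mg/mL with 1 mM NADPH, 5 mM MgCl2, 100 mM potassium phosphate pH 7.4 and 0.2 µM compound; 5-min preincubation at 37 °C, NADPH start, sampled at 5, 15, 30, 60 min; ice-cold acetonitrile stop; UPLC-MS/MS; percent parent remaining at 60 min.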

[3] = molecular target: T1, Nonstructural protein 5A (Hepatitis C virus) (UniProt Q5L478); test: Potency index, ratio of ombitasvir IC50 to compound IC50 for inhibition of NS5A in HCV genotype 6a infected in human HuH7 replicon cells expressing HCV genotype 1b chimeric replicon; assay type: cell-based; details: Hepatitis C virus subtype 6a
T1 sequence (whole entry): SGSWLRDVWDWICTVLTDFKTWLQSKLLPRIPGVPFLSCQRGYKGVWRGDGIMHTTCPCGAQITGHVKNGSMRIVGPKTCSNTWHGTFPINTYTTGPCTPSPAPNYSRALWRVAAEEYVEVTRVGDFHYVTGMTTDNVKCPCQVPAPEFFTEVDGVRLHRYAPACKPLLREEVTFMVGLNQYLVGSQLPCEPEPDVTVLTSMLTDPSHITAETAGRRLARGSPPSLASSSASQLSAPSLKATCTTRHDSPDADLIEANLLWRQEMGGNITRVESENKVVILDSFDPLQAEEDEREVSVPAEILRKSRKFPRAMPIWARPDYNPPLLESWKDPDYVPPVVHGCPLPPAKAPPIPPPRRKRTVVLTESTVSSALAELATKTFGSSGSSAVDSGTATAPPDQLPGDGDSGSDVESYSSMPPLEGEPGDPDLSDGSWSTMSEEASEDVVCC

[4] = Tmax in mouse at 10 mg/kg, ig administered as single dose by UPLC-MS/MS analysis; assay type: ADME, organism-based; details: in vivo, po; outline: as §1
[5] = Metabolic stability in rat liver microsomes assessed as parent compound remaining at 0.2 uM preincubated for 5 mins followed by NADPH addition measured up to 60 mins by UPLC-MS/MS analysis; assay type: ADME, microsome; details: read-out: Stability; outline: as §2
[6] = Cmax in mouse at 10 mg/kg, ig administered as single dose by UPLC-MS/MS analysis; assay type: ADME, organism-based; design: dose 10 mg/kg, route intragastric; details: in vivo, po; outline: as §1
[7] = molecular target: T1, Nonstructural protein 5A (Hepatitis C virus); test: Potency index, ratio of ombitasvir IC50 to compound IC50 for inhibition of NS5A in HCV genotype 3a infected in human HuH7 replicon cells expressing HCV genotype 1b chimeric replicon; assay type: cell-based; details: Hepatitis C virus subtype 3a
[8] = AUC (0 to t) in mouse at 10 mg/kg, ig administered as single dose by UPLC-MS/MS analysis; assay type: ADME, organism-based; details: in vivo, po; outline: as §1
[9] = Metabolic stability in human liver microsomes assessed as parent compound remaining at 0.2 uM preincubated for 5 mins followed by NADPH addition measured up to 60 mins by UPLC-MS/MS analysis; assay type: ADME, microsome; details: read-out: Stability; outline: as §2

| SMILES | half-life [1] [h] | remaining at 1 h, 0.2 µM [2] [%] | Ratio IC50 [3] | Tmax [4] [h] | remaining at 1 h, 0.2 µM [5] [%] | Cmax [6] [ng/mL] | Ratio IC50 [7] | AUC(0-t) [8] [ng·h/mL] | remaining at 1 h, 0.2 µM [9] [%] |
| --- | --- | --- | --- | --- | --- | --- | --- | --- | --- |
| COC(=O)N[C@H](C(=O)N1CCC[C@H]1C(=O)Nc1ccc([C@@H]2CC[C@@H](c3ccc(NC(=O)[C@@H]4CCCN4C(=O)[C@@H](NC(=O)OC)C(C)C)cc3)N2c2ccc([Si](C)(C)C)cc2)cc1)C(C)C | 8.8 | 93.3 | 2.4 | 3 | 101 | 262 | 2.3 | 2910 | 99.2 |
| COC(=O)N[C@H](C(=O)N1CCC[C@H]1C(=O)Nc1ccc([C@@H]2CC[C@@H](c3ccc(NC(=O)[C@@H]4CCCN4C(=O)[C@@H](NC(=O)OC)C(C)C)cc3)N2c2ccc([Si](C)(C)C(C)(C)C)cc2)cc1)C(C)C | 34.7 | 92.1 | 3.7 | 3 | 87 | 211 | 7.2 | 3520 | 84.3 |
